10 compounds from ChEMBL document CHEMBL3784971, “Synthesis, characterization, antimicrobial and biofilm inhibitory studies of new esterquats” (Bioorg Med Chem Lett, 2016) can be followed below.

Converted amounts (≈) assume the structure as drawn.

The test system of experiment [1] is Raoultella planticola. Nature of the experiment: Antimicrobial activity against Klebsiella planticola MTCC 530 assessed as growth inhibition after 24 hrs by agar well diffusion method. It counts as functional. The note with it: MTCC 530, 24 h. (Agar diffusion results depend on both activity and mobility in agar.)
Experiment [2] concerns Escherichia coli. Nature of the experiment: Antimicrobial activity against Escherichia coli MTCC 739 assessed as growth inhibition after 24 hrs by agar well diffusion method. It counts as functional. The note with it: MTCC 739, 24 h.
Experiment [3] has as its system Staphylococcus aureus. Nature of the experiment: Bactericidal activity against Staphylococcus aureus MTCC 96 after 24 hrs by serial dilution method. In kind it is functional. The note with it: MTCC 96, 24 h.
In experiment [4] the test system is Staphylococcus aureus. Nature of the experiment: Antimicrobial activity against Staphylococcus aureus MTCC 96 assessed as growth inhibition after 24 hrs by agar well diffusion method. As to conditions: MTCC 96, 24 h. In kind it is functional.
The test system of experiment [5] is Staphylococcus aureus. Nature of the experiment: Bactericidal activity against Staphylococcus aureus MLS16 MTCC 2940 after 24 hrs by serial dilution method. In kind it is functional. The note with it: MLS16 MTCC 2940, 24 h.
In experiment [6] the test system is Bacillus subtilis. The experiment is described as follows: Bactericidal activity against Bacillus subtilis MTCC 121 after 24 hrs by serial dilution method. In kind it is functional. The note with it: MTCC 121, 24 h.
The test system of experiment [7] is Micrococcus luteus. The experiment is described as follows: Bactericidal activity against Micrococcus luteus MTCC 2470 after 24 hrs by serial dilution method. It counts as functional. The note with it: MTCC 2470, 24 h.
In experiment [8] the test system is Pseudomonas aeruginosa. Nature of the experiment: Antimicrobial activity against Pseudomonas aeruginosa MTCC 2453 assessed as growth inhibition after 24 hrs by agar well diffusion method. As to conditions: MTCC 2453, 24 h. It counts as functional.
Experiment [9] deals with Bacillus subtilis. Nature of the experiment: Antimicrobial activity against Bacillus subtilis MTCC 121 assessed as growth inhibition after 24 hrs by agar well diffusion method. In kind it is functional. The note with it: MTCC 121, 24 h.
In experiment [10] the test system is Candida albicans. Nature of the experiment: Antimicrobial activity against Candida albicans MTCC 3017 assessed as growth inhibition after 24 hrs by agar well diffusion method. It counts as functional. The note with it: MTCC 3017, 24 h.
Experiment [11] relates to Raoultella planticola. Nature of the experiment: Bactericidal activity against Klebsiella planticola MTCC 530 after 24 hrs by serial dilution method. In kind it is functional. The note with it: MTCC 530, 24 h.
Experiment [12] concerns Escherichia coli. Nature of the experiment: Bactericidal activity against Escherichia coli MTCC 739 after 24 hrs by serial dilution method. It counts as functional. The note with it: MTCC 739, 24 h.
Experiment [13] concerns Staphylococcus aureus. The experiment is described as follows: Antimicrobial activity against Staphylococcus aureus MLS16 MTCC 2940 assessed as growth inhibition after 24 hrs by agar well diffusion method. In kind it is functional. As to conditions: MLS16 MTCC 2940, 24 h.
Experiment [14] deals with Micrococcus luteus. The experiment is described as follows: Antimicrobial activity against Micrococcus luteus MTCC 2470 assessed as growth inhibition after 24 hrs by agar well diffusion method. In kind it is functional. As to conditions: MTCC 2470, 24 h.
Experiment [15] relates to Micrococcus luteus. The experiment is described as follows: Antibiofilm activity against Micrococcus luteus MTCC 2470 after 24 hrs by crystal violet staining based assay. It counts as functional, organism-based. The note with it: MTCC 2470, 24 h. An outline of the steps:
(§1)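 Biofilm inhibition tested for amine esters and esterquats. IC50 values (µg/mL) are the mean of three determinations, with ciprofloxacin as reference.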

Experiment [16] has as its system Staphylococcus aureus. The experiment is described as follows: Antibiofilm activity against Staphylococcus aureus MTCC 96 after 24 hrs by crystal violet staining based assay. In kind it is functional, organism-based. The note with it: MTCC 96, 24 h. An outline of the steps: as §1
Experiment [17] concerns Staphylococcus aureus. Nature of the experiment: Antibiofilm activity against Staphylococcus aureus MLS16 MTCC 2940 after 24 hrs by crystal violet staining based assay. It counts as functional, organism-based. As to conditions: MLS16 MTCC 2940, 24 h. An outline of the steps:
as §1

One may read the MIC as the lowest concentration that inhibits growth of the organism. By MBC is commonly meant the smallest concentration meeting the test's criterion for killing. As usually defined, the IC50 is the concentration that gives 50% inhibition. Low values mean inhibition by little substance, high ones a need for much substance.

Regarding `CCCCCCCCCCCCCCCCCCNCCCCCCCCCCC(=O)OC`, the MIC in [1], in experiment [2], in experiment [4], in experiment [8], in experiment [9] and in experiment [10] was more than 125 µg/mL throughout. The MIC in experiment [13] and in [14] was more than 125 µg/mL in each case. Moreover, the MBC in experiment [3], in experiment [5], in [6], in experiment [7], in [11] and in experiment [12] was more than 125 µg/mL each time.

With `CCCCCCCCCCCCCCCCCCN(CCCCCCCCCCC(=O)OC)CCCCCCCCCCC(=O)OC`, the MIC in experiment [1], in [2], in experiment [4], in experiment [8], in experiment [9] and in experiment [10] was more than 125 µg/mL each time. The MIC in [13] and in experiment [14] was more than 125 µg/mL in each case. Besides, the MBC in experiment [3], in [5], in [6], in experiment [7], in experiment [11] and in [12] was more than 125 µg/mL in each case.

Regarding `CCCCCCN(CCCCCCCCCCC(=O)OC)CCCCCCCCCCC(=O)OC`, the minimum inhibitory concentration (MIC) in experiment [1] was more than 125 µg/mL; in experiment [2], more than 125 µg/mL; in experiment [4] it was 31.2 µg/mL (≈ 62.7 µM); in experiment [8], more than 125 µg/mL; in experiment [9] it was 62.5 µg/mL (≈ 126 µM); in [10] it was more than 125 µg/mL. Moreover, the MIC in experiment [13] turned out to be 62.5 µg/mL (≈ 126 µM); in experiment [14], 31.2 µg/mL (≈ 62.7 µM). Besides, the MBC in experiment [3] was 62.5 µg/mL (≈ 126 µM); in [5], more than 125 µg/mL; in [6], more than 125 µg/mL; in [7], 62.5 µg/mL (≈ 126 µM); in experiment [11], more than 125 µg/mL; in experiment [12], more than 125 µg/mL. Also, the IC50 in experiment [15] turned out to be 18.6 µg/mL (≈ 37.4 µM); in [16] it was 20.1 µg/mL (≈ 40.4 µM).

Regarding `CCCCCCCCCCCCN(CCCCCCCCCCC(=O)OC)CCCCCCCCCCC(=O)OC`, the MIC in [1], in experiment [2], in experiment [4], in experiment [8], in [9] and in [10] was more than 125 µg/mL throughout. The MIC in [13] and in experiment [14] was more than 125 µg/mL each time. Besides, the MBC in experiment [3], in [5], in experiment [6], in experiment [7], in [11] and in [12] was more than 125 µg/mL throughout.

For the compound `CCCCCCCCCCCCNCCCCCCCCCCC(=O)OC`, the MIC in [1], in [2], in experiment [4], in experiment [8], in experiment [9] and in experiment [10] was more than 125 µg/mL each time. The MIC in experiment [13] and in [14] was more than 125 µg/mL each time. Also, the MBC in [3], in experiment [5], in [6], in experiment [7], in experiment [11] and in experiment [12] was more than 125 µg/mL each time.

Take `COC(=O)CCCCCCCCCCN(C1CCCCC1)C1CCCCC1`: the MIC in experiment [1] is more than 125 µg/mL; in experiment [2], more than 125 µg/mL; in [4], 31.2 µg/mL (≈ 82.2 µM); in experiment [8] it was more than 125 µg/mL; in experiment [9], 62.5 µg/mL (≈ 165 µM); in experiment [10], more than 125 µg/mL. Besides, the values for the MIC in experiment [13] and in experiment [14] were 31.2 µg/mL (≈ 82.2 µM) and 15.6 µg/mL (≈ 41.1 µM), respectively. In addition, the minimal bactericidal concentration (MBC) in experiment [3] was 62.5 µg/mL (≈ 165 µM); in experiment [5] it was more than 125 µg/mL; in experiment [6], more than 125 µg/mL; in experiment [7] it was 31.2 µg/mL (≈ 82.2 µM); in experiment [11], more than 125 µg/mL; in experiment [12], more than 125 µg/mL. Also, the results for the IC50 in experiment [15], in experiment [16] and in [17] were 19.9 µg/mL (≈ 52.4 µM), 21.3 µg/mL (≈ 56.1 µM) and 20.8 µg/mL (≈ 54.8 µM), respectively.

Regarding `CCCCCCCCN(CCCCCCCC)CCCCCCCCCCC(=O)OC`, the MIC was more than 125 µg/mL in [1]; more than 125 µg/mL in [2]; 15.6 µg/mL (≈ 35.5 µM) in [4]; more than 125 µg/mL in [8]; more than 125 µg/mL in experiment [9]; more than 125 µg/mL in [10]. In addition, the minimal inhibitory concentration (MIC) in [13] was found to be 62.5 µg/mL (≈ 142 µM); in [14], 31.2 µg/mL (≈ 70.9 µM). The MBC in [3] was 31.2 µg/mL (≈ 70.9 µM); in experiment [5], more than 125 µg/mL; in experiment [6] it was more than 125 µg/mL; in [7] it was 62.5 µg/mL (≈ 142 µM); in [11], more than 125 µg/mL; in experiment [12], more than 125 µg/mL. The figures for the IC50 in [15] and in experiment [16] were 17.2 µg/mL (≈ 39.1 µM) and 14.5 µg/mL (≈ 33 µM), respectively.

With `CCCCCCCCCCCCCCCCCC[N+](C)(C)CCCCCCCCCCC(=O)OC.[Cl-]`, the MIC in experiment [1], in experiment [2], in [4], in [8], in experiment [9] and in experiment [10] was more than 125 µg/mL throughout. For the same compound, the MIC in experiment [13] and in [14] was more than 125 µg/mL in each case. Further, the MBC in [3], in experiment [5], in [6], in [7], in experiment [11] and in experiment [12] was more than 125 µg/mL throughout.

As for `CCCCCCCCCCCC[N+](C)(CCCCCCCCCCC(=O)OC)CCCCCCCCCCC(=O)OC.[Cl-]`, the MIC in experiment [1], in experiment [2], in [4], in experiment [8], in [9] and in experiment [10] was more than 125 µg/mL in each case. For the same compound, the MIC in experiment [13] and in experiment [14] was more than 125 µg/mL each time. Further, the MBC in experiment [3], in experiment [5], in experiment [6], in [7], in experiment [11] and in experiment [12] was more than 125 µg/mL throughout.

Consider `CCCCCCCCCCCCCCCCCC[N+](C)(CCCCCCCCCCC(=O)OC)CCCCCCCCCCC(=O)OC.[Cl-]`, for which the MIC in experiment [1], in experiment [2], in experiment [4], in experiment [8], in experiment [9] and in experiment [10] was more than 125 µg/mL in each case. Besides, the MIC in experiment [13] and in [14] was more than 125 µg/mL in each case. In addition, the MBC in experiment [3], in [5], in experiment [6], in experiment [7], in experiment [11] and in experiment [12] was more than 125 µg/mL throughout.
